Drawing on ChEMBL document CHEMBL3745654, “N-Alkylated arylsulfonamides of (aryloxy)ethyl piperidines: 5-HT(7) receptor selectivity versus multireceptor profile” (Bioorg Med Chem, 2016), this text covers inhibition, Ki and microsomal CLint for four molecules.

Series [1] deals with Sodium-dependent serotonin transporter (Rattus norvegicus) (UniProt P31652). As to the kind of experiment: Displacement of [3H]-citalopram from rat cerebral cortex SERT at 1 uM. The format is tissue-based.
Series [2] deals with Histamine H1 receptor (Homo sapiens) (UniProt P35367). As to the kind of experiment: Displacement of [3H]-pyrilamine from human recombinant histamine H1 receptor expressed in HEK293 cells at 1 uM after 60 mins by Scintillation counting method. The format is cell-based.
A further series deals with D(2) dopamine receptor (Homo sapiens, UniProt P14416). Description: Displacement of [3H]-Raclopride from human dopamine D2L receptor expressed in HEK293 cells incubated for 1 hr. The format is cell-based. In short, it runs like this:
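Membranes from HEK293 cells stably expressing human D2L receptor, with [3H]-raclopride (74.4 Ci/mmol). Buffer: Tris-HCl, EDTA, MgCl2, 120 mM NaCl, 5 mM KCl, 1.5 mM CaCl2, ascorbate. Incubation 1 h at 37 °C, then filtration. Non-specific binding defined with (+)butaclamol. Triplicates at 7–8 concentrations (10^-11 to 10^-4 M). Ki by Cheng–Prusoff.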

A short description of series [3]: Intrinsic clearance in mouse liver microsomes at 20 uM at pH 7.4 incubated for 15 mins by UPLC/MS analysis in presence of NADPH. The format is ADME. The following applies: read-out: CLH. (Microsomes from liver hold many membrane-bound enzymes, among them those of drug oxidation.)
Series [4] deals with 5-hydroxytryptamine receptor 2A (Homo sapiens, UniProt P28223). Description: Displacement of [3H]-ketanserin from human 5-HT2A receptor expressed in HEK293 cells incubated for 1 hr. The format is cell-based. In short, it runs like this: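 Membranes from HEK293 cells stably expressing human 5-HT2A receptor, with [3H]-ketanserin (66.9 Ci/mmol). Incubation 1 h at 37 °C, then rapid filtration and counting. Triplicates at 7–8 concentrations (10^-11 to 10^-4 M). Ki by Cheng–Prusoff; means of at least three experiments.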
For orientation: Loss of bound radioactivity is the signal in a displacement assay; it reports binding, not function.

Series [5] concerns the target T1, 5-hydroxytryptamine receptor 1A (Homo sapiens, UniProt P08908).
T1 sequence (P08908 whole entry): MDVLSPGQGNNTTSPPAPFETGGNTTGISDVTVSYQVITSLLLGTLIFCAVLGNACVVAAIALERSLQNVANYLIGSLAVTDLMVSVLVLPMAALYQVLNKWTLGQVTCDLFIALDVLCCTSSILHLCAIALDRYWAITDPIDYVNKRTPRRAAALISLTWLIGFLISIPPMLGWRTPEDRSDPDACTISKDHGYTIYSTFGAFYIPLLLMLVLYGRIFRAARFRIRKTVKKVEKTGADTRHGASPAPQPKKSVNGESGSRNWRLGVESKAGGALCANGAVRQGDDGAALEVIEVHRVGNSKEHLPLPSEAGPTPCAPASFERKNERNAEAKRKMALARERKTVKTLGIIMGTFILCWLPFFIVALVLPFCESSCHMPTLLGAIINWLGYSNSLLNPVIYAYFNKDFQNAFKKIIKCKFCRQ
Description: Displacement of [3H]-8-OH-DPAT from human 5-HT1A receptor expressed in HEK293 cells incubated for 1 hr. The format is cell-based. Put shortly: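 Membranes from HEK293 cells stably expressing human 5-HT1A receptor, with [3H]-8-OH-DPAT (187 Ci/mmol). Buffer: 50 mM Tris-HCl, 0.1 mM EDTA, 4 mM MgCl2, pargyline, 0.1% ascorbate. Incubation 1 h at room temperature, then filtration. Non-specific binding defined with 5-HT. Triplicates at 7–8 concentrations. Ki by Cheng–Prusoff.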

For series [6], the target named is 5-hydroxytryptamine receptor 7 (Homo sapiens, UniProt P34969). As to the kind of experiment: Displacement of [3H]-5-CT from human 5-HT7B receptor expressed in HEK293 cells incubated for 1 hr. The format is cell-based. Put shortly:
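Membranes from HEK293 cells stably expressing human 5-HT7b receptor, with [3H]-5-CT (39.2 Ci/mmol). Buffer: 50 mM Tris-HCl, 4 mM MgCl2, pargyline, 0.1% ascorbate. Incubation 1 h at 37 °C, then rapid filtration and counting of filter radioactivity. Non-specific binding defined with 5-HT. Triplicates at 7–8 concentrations (10^-11 to 10^-4 M). Ki by Cheng–Prusoff.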

Series [7] has as its target T2, 5-hydroxytryptamine receptor 2C (Homo sapiens) (UniProt P28335).
T2 sequence (whole entry): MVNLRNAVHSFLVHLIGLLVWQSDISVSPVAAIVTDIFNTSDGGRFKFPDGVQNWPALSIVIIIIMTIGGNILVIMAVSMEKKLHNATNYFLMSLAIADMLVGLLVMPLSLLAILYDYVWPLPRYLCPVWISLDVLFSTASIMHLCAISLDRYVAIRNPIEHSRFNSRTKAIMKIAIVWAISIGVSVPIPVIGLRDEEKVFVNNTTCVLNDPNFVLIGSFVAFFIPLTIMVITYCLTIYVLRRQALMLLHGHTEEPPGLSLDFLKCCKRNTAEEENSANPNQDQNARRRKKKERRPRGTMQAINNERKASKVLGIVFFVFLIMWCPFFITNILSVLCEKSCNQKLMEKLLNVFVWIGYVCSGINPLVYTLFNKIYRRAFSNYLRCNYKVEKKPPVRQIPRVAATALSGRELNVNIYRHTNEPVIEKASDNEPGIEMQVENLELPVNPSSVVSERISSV
As to the kind of experiment: Displacement of [3H]-mesulergine from human recombinant serotonin 5-HT2C receptor expressed in HEK293 cells at 1 uM incubated for 120 mins by scintillation counting method. Format: cell-based.

Chain of Sodium-dependent serotonin transporter (Rattus norvegicus) (P31652 whole entry): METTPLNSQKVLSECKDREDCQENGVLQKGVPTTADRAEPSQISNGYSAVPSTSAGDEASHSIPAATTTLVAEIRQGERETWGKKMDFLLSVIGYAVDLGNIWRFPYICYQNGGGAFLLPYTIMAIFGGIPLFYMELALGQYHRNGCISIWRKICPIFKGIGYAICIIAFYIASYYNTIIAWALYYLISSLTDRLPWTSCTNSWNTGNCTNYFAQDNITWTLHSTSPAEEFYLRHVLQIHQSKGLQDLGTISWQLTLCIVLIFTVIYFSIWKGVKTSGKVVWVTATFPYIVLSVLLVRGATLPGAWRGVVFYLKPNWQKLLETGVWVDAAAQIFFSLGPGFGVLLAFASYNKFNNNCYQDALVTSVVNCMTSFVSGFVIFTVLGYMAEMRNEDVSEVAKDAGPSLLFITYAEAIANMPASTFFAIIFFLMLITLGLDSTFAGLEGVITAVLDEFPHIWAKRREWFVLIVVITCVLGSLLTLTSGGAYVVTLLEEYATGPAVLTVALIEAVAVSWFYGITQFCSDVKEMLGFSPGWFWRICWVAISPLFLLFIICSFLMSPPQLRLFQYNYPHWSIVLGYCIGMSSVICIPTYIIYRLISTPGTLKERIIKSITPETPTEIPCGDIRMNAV
Chain of 5-hydroxytryptamine receptor 7 (P34969 whole entry): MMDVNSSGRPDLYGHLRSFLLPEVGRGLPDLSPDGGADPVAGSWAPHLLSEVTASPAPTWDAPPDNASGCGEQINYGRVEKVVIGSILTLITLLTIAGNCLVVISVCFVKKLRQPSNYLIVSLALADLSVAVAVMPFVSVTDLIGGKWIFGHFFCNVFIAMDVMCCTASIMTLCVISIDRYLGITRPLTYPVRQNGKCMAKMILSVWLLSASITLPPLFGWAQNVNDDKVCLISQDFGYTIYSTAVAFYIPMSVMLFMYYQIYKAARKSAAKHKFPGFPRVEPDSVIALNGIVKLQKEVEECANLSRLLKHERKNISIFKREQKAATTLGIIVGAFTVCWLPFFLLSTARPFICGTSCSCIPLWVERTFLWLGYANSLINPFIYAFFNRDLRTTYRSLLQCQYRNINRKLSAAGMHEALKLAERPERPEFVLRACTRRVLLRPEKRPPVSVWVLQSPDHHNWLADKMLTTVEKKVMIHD
Chain of D(2) dopamine receptor (P14416 whole entry): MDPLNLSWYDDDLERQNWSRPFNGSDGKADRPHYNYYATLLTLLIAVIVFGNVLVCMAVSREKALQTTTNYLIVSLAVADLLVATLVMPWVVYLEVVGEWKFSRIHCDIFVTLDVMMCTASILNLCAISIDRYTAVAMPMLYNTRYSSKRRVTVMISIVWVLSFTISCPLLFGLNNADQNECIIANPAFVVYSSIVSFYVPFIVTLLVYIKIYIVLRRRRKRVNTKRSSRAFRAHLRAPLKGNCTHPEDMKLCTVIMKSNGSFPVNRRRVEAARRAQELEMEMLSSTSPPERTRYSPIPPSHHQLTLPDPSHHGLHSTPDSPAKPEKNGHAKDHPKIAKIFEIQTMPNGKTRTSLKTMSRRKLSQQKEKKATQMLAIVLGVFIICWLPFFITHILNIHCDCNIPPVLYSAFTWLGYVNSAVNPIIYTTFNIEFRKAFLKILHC
Chain of Histamine H1 receptor (Homo sapiens) (P35367 whole entry): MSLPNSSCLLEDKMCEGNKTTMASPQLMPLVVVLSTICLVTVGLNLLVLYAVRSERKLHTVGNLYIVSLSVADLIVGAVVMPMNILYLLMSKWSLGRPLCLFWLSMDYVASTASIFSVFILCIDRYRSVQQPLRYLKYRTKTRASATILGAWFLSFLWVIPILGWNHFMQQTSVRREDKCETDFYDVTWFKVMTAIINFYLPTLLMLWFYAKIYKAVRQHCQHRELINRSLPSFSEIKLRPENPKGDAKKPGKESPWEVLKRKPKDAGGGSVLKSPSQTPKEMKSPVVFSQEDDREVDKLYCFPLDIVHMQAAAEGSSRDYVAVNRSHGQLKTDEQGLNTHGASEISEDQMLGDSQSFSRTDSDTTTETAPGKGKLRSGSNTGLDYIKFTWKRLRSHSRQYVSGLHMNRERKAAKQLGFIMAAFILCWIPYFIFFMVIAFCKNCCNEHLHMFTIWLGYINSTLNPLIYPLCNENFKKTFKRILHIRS
Chain of 5-hydroxytryptamine receptor 2A (P28223 whole entry): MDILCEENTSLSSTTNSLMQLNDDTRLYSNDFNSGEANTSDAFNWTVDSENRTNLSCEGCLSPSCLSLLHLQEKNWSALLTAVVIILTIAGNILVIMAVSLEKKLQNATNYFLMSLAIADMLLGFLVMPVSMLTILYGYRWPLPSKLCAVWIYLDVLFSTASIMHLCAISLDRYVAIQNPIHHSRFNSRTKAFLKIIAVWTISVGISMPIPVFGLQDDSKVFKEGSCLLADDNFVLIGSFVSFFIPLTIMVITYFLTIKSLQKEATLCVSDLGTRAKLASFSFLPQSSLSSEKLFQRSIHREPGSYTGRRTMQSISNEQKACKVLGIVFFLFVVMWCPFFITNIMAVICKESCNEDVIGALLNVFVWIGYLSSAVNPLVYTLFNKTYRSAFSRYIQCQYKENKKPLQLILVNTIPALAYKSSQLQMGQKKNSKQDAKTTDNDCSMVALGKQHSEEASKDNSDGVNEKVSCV

One may read the inhibition as the change of the read-out against control, counted positive when it falls. Broadly, the Ki is the dissociation constant of the complex between target and ligand, obtained from inhibition or displacement. As for `CN(C1CCN(CCOc2ccccc2C(C)(C)C)CC1)S(=O)(=O)c1cnn(C)c1`, the inhibition in series [1] was under 20%; in series [2], under 64%; in series [7] it was under 17%. In addition, the Ki on D(2) dopamine receptor was determined as 280 nM; in series [4], 557 nM; in series [5], 9630 nM; in series [6], 58 nM. Further, in series [3], the microsomal CLint at 20 µM worked out at 190 µL/min/mg.
For the molecule `Cn1cc(S(=O)(=O)N(CC2CC2)C2CCN(CCOc3ccccc3C(C)(C)C)CC2)cn1`, the inhibition was under 20% in series [1], under 64% in series [2] and under 17% in series [7]. The Ki at D(2) dopamine receptor amounted to 230 nM; in series [4] it was 1480 nM; in series [5], 17800 nM; in series [6], 49 nM. Besides, the microsomal CLint at 20 µM in series [3] was 77.9 µL/min/mg.
On to `CN(C1CCN(CCOc2ccccc2-c2ccccc2)CC1)S(=O)(=O)c1cnn(C)c1`, for which the figures for the inhibition in series [1], in series [2] and in series [7] were under 20%, under 64% and under 17%, respectively. Besides, the Ki at D(2) dopamine receptor amounted to 35 nM; in series [4], 58 nM; in series [5], 80 nM; in series [6] it was 7 nM. Further, in series [3], the microsomal CLint at 20 µM was 167 µL/min/mg.
As for `Cn1cc(S(=O)(=O)N(CC2CC2)C2CCN(CCOc3ccccc3-c3ccccc3)CC2)cn1`, the inhibition was under 20% in series [1], under 64% in series [2] and under 17% in series [7]. In addition, the Ki at D(2) dopamine receptor is 16 nM; in series [4], 30 nM; in series [5], 159 nM; in series [6] it was 10 nM. Besides, the microsomal CLint at 20 µM in series [3] came out at 55.9 µL/min/mg.
